Screening data as filed in PubChem.
PGC1a acetyl inh: lowers PGC1a acetylation signal in U2OS cells; AlphaScreen anti-acetyl-lysine; with virally co-expressed GCN5 acetyltransferase; inhibition, % at 15.6 µM; hit rate 0.17% among 350,000; AID 651687;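 active means every replicate shows inhibition of at least 40%; inconclusive means mean inhibition at least 40% but some replicate below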;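 further: 0% = neutral control wells and 100% = positive control wells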
XiGFP reactiv: reactivates the inactive X chromosome in mouse fibroblasts; XiGFP mouse fibroblasts, % GFP-positive cells imaging, 3 d; cells co-treated with 5-aza-dC sensitizer; scaled so ellipticine positive control = 100%; activation, % at 7.58 µM; hit rate 0.055% among 360,000;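 active means mean normalized replicate activation at least 10% and every replicate at or above 10%; inconclusive means only one of the two criteria met; inactive means mean below 10% and not all replicates reach 10%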;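 further: 0% = median of on-plate neutral control wells and 100% = ellipticine 6 µM median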
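material = 68-5-11 XiGFP fibroblast line | medium = DMEM plus 5-aza-dC sensitizer | schedule = 3 days compound exposure | benchmarks = positive control ellipticine, 6 µM final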
AF4-AF9 inh: blocks AF4 peptide binding to human AF9; P42568; AlphaScreen, biotin-AF4 peptide binding to FLAG-AF9; inhibition, % at 10 µM; hit rate 0.47% among 350,000; AID 651704;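 active means every replicate reaching a set inhibition limit, whatever the replicate mean, cut at about 25% in these data; inconclusive means mean inhibition reaches that limit but some replicates miss it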;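 further: 0% = plate neutral control median and 100% = total signal loss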
Target sequence (P42568 whole entry, looked up): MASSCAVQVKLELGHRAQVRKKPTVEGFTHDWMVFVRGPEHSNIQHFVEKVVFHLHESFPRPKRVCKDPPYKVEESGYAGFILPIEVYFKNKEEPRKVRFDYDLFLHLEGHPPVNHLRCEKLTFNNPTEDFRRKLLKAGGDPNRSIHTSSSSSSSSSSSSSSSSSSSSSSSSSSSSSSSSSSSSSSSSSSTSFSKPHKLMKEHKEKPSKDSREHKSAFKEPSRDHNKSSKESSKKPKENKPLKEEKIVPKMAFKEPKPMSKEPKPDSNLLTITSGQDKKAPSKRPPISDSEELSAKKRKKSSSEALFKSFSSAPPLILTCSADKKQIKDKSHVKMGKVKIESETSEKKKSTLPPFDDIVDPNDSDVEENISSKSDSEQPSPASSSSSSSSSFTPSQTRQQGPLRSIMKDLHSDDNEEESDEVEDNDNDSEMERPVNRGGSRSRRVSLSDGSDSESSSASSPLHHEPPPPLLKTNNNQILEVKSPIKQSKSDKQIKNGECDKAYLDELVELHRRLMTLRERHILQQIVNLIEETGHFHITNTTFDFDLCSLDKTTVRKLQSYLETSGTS
EWS-Fli block: blocks EWS/Fli oncoprotein-driven transcription; A673 NR0B1-luciferase reporter, viability-normalised; inhibition, % at 12.6 µM; hit rate 0.67% among 350,000; AID 651661;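 active means mean inhibition of at least 50% after viability correction, with every replicate also passing that limit; inconclusive means mean reaches 50% but only one of two replicates passes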;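 further: firefly luciferase signal divided by Alamar Blue viability fluorescence both relative to DMSO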
PAX8 inh HTS: PAX8 transcriptional activity inhibition. RMG-I TPO-luciferase reporter, SteadyGlo, 24 h. hit rate 1.2% among 360,000. inhibition, % at 12.6 µM;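 active means mean replicate inhibition at least 60% with every replicate also reaching 60%; inconclusive means only one of the two criteria is met; inactive means mean below 60% and not all replicates reaching 60%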;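 further: luciferase light reporting Pax8 driven TPO promoter activity; plate controls were median of neutral control wells for no effect and mitoxantrone controls for full effect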
INS-1E GSIS act: GLuc luminescence reporter in INS-1E cells, primary screen for activators of glucose-dependent secretion of insulin; hit rate 0.61% among 370,000; activation, % at 16.6 µM; AID 743287; INS-1E GLuc reporter insulin secretion, 2-3 h;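 active means lowest replicate activation of at least 40%, so every replicate reaches that level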;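 further: 0% = median of neutral control wells and 100% = median of IBMX positive control wells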
* hit, by the source's call; ? = inconclusive; . = no result given; + = active, no number; ! = a repeat was not active. Most compounds without a hit are left out; they make up all but 2.1% or so of the library.

SMILES | PGC1a acetyl inh | XiGFP reactiv | AF4-AF9 inh | EWS-Fli block | PAX8 inh HTS | INS-1E GSIS act
O=C(Nc1cccc(F)c1)N1CCCCN2[C@@H](CO)[C@@H](c3ccc(-c4ccncc4)cc3)[C@@H]2C1 | -8 | 0 | . | 4 | 110* | 5
C[C@@H]1CCCCO[C@@H](CN(C)C(=O)Nc2ccccc2)[C@@H](C)CN([C@@H](C)CO)C(=O)c2cc(NC(=O)NC3CCCCC3)ccc2O1 | 0 | 0 | -2 | -10 | -5 | -23
Cc1ccc(S(=O)(=O)Nc2ccc3c(c2)C(=O)N([C@@H](C)CO)C[C@@H](C)[C@@H](CN(C)C(=O)Nc2cccc4ccccc24)OCCCC[C@H](C)O3)cc1 | -10 | 0 | 1 | -1 | 10 | -39
C[C@@H]1CN([C@@H](C)CO)S(=O)(=O)c2ccc(C3=CCCCC3)cc2O[C@@H]1CN(C)C | -12 | -1 | . | 4 | . | 6
O=C(CCl)N1CCN(S(=O)(=O)c2ccc3ccccc3c2)CC1 | 3 | 0 | 2 | 60* | 3 | 1
CCCCc1ccc(NC(=S)NCCc2ccc(F)cc2)cc1 | . | 0 | 0 | 4 | 0 | 46*
CCCNC(=O)N1CC2(CCN(Cc3cccc(OC)c3)CC2)c2c([nH]c3cc(OC)ccc23)[C@@H]1CO | -8 | 0 | 15 | -6 | . | 3
COCC(=O)N[C@H]1C=C[C@H](CC(=O)NCc2ccc(Cl)cc2)O[C@H]1CO | 3 | 0 | -2 | 1 | -10 | -11
CC1Cc2ccccc2N1C(=S)NC(=O)c1ccc(Cl)cc1Cl (centres undefined) | -2 | 0 | -11 | 17 | 62* | -5
CCc1ccc(C2=NNC(=Nc3cccc(S(=O)(=O)N(C)C)c3)SC2)cc1 | . | 0 | 3 | 36 | 104* | .
O=C(C[C@H]1C=C[C@@H](NC(=O)C2CCC2)[C@@H](CO)O1)NCC1CC1 | 8 | 0 | -2 | -2 | 5 | 9
O=C(Nc1ccc(CN2CCOCC2)cc1)c1cc2ccccn2n1 | 0 | 0 | -2 | 56* | 9 | 10
COc1ccc(CNC(=O)C2Cc3c(-c4cccc(F)c4)ccnc3O2)cc1OC (centres undefined) | . | 0 | 1 | 2 | 9 | 57*
CCC1=NN(C(=O)Cc2ccc(OC)cc2)C(O)(C(F)(F)F)C1 (centres undefined) | 6 | . | -13 | -9 | . | 3
O=C(c1ccc(Br)cc1)C(CN1CCOCC1)c1ccccc1 (centres undefined) | . | 0 | 1 | 41 | 39 | 4
COc1cccc(CN2CC3(CCN(C(C)=O)CC3)c3c(n(C)c4cc(OC)ccc34)[C@H]2CO)c1 | -9 | 0 | 0 | -6 | . | -4
CN1CCCCC(NC(=O)c2ccccc2)C1=O (centres undefined) | . | 0 | . | -9 | -6 | 117*
NC1=NC[C@H](c2ccccc2)N1CCCCC1CCCCC1 | 5 | 0 | 10 | 5 | 16 | 285*
C[C@H](CO)N1C[C@H](C)[C@@H](CN(C)C(=O)Nc2cccc3ccccc23)Oc2ccc(NC(=O)Nc3ccc(F)cc3)cc2CC1=O | -5 | 0 | 1 | 16 | 2 | 5
CSC(=Nc1ccccc1)N=C(SCc1ccccc1)N(C)C | 40 | 0 | -3 | 57* | 101* | -23
CCN1[C@H](C(=O)NCCc2cn(C)cn2)[C@@H](CO)[C@@H]2Cn3c(ccc(-c4cccnc4)c3=O)[C@@H]21 | -7 | 1 | 0 | -9 | -1 | -2
Nc1c(C(=O)Nc2ccc(S(=O)(=O)N3CCCC3)cc2)sc2nc3cc4c(cc3cc12)CCC4 | . | 63* | . | . | -15 | -9
C[C@@H]1CCCCO[C@H](CN(C)C(=O)NC2CCCCC2)[C@H](C)CN([C@@H](C)CO)C(=O)c2cc(NC(=O)c3ccccc3)ccc2O1 | -4 | 0 | . | -2 | -21 | -34
